Data taken from ChEMBL document CHEMBL1149755, “Synthesis, physicochemical and anticonvulsant properties of new N-phenylamino derivatives of 2-azaspiro[4.4]nonane- and [4.5]decane-1,3-diones: part V” (Eur J Med Chem, 2008).
Active and inactive are the calls of the source. The calls are words filed in the database; no cut-off is given here.

Assays:
[1] = test system: Rattus norvegicus; experiment: Neurotoxicity in rat at 30 mg/kg, po after 4 hrs by rotarod test; type: toxicity, organism-based; set-up: dose 30 mg/kg, route oral; conditions: in vivo
In short: (§1)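 Phase VIa: oral administration to rats, four animals, fixed 30 mg/kg; MES protection and rota-rod neurotoxicity read at 0.25, 0.5, 1, 2 and 4 h post dose. Reported as number of animals protected (or showing toxicity) over number tested.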

[2] = test system: Rattus norvegicus; experiment: Neurotoxicity in rat at 30 mg/kg, po after 2 hrs by rotarod test; type: toxicity, organism-based; set-up: dose 30 mg/kg, route oral; conditions: in vivo; in short: as §1
[3] = Lipophilicity, log kw of compound by RP-HPLC; type: physicochemical
In short: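 RP-HPLC on end-capped C18 column, acetonitrile-containing mobile phase at several concentrations; uracil as unretained marker for dead volume; UV detection at 214 nm, room temperature; three measurement sets averaged; log kw obtained by extrapolation of linear log k versus organic modifier fraction (log k = log kw − Sφ).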

[4] = test system: Rattus norvegicus; experiment: Neurotoxicity in rat at 30 mg/kg, po after 0.25 hrs by rotarod test; type: toxicity, organism-based; set-up: dose 30 mg/kg, route oral; conditions: in vivo; in short: as §1
[5] = test system: Mus musculus; experiment: Anticonvulsant activity in ip dosed mouse after 0.5 hrs by maximal electroshock test; type: functional
In short: (§2)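 Phase I screen: intraperitoneal injection into mice as suspension in 0.5% methylcellulose at 30, 100 and 300 mg/kg; MES, subcutaneous pentylenetetrazole and rota-rod minimal motor impairment assessed at 0.5 h and 4 h after dosing (2 h also reported for some MES readings). Value is minimum dose showing activity or toxicity.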

[6] = test system: Mus musculus; experiment: Anticonvulsant activity in mouse at 300 mg/kg, ip; type: functional, organism-based; set-up: dose 300 mg/kg; in short: as §2
[7] = test system: Rattus norvegicus; experiment: Neurotoxicity in rat at 30 mg/kg, po after 1 hr by rotarod test; type: toxicity, organism-based; set-up: dose 30 mg/kg, route oral; conditions: in vivo; in short: as §1
[8] = test system: Mus musculus; experiment: Anticonvulsant activity in ip dosed mouse after 0.5 hrs by subcutaneous pentylenetetrazole test; type: functional; in short: as §2
[9] = test system: Rattus norvegicus; experiment: Neurotoxicity in rat at 30 mg/kg, po after 0.5 hrs by rotarod test; type: toxicity, organism-based; set-up: dose 30 mg/kg, route oral; conditions: in vivo; in short: as §1
[10] = test system: Mus musculus; experiment: Neurotoxicity in ip dosed mouse after 0.5 hrs by rotarod test; type: toxicity, organism-based; conditions: in vivo; in short: as §2
[11] = test system: Mus musculus; experiment: Neurotoxicity in ip dosed mouse after 4 hrs by rotarod test; type: toxicity, organism-based; conditions: in vivo; in short: as §2
[12] = species: Rattus norvegicus; experiment: Displacement of [3H]muscimol from GABAA receptor in rat brain cortex; type: tissue-based
In short: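 Rat brain membranes washed repeatedly in ice-cold 50 mM Tris-HCl pH 7.4, stored at −20 °C at least 18 h; incubated 10 min at 0 °C with 3 nM [3H]muscimol (stock) and eight test concentrations 10^-11–10^-4 M; nonspecific binding with GABA; filtration, scintillation counting, duplicates, iterative curve fitting.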

[13] = test system: Mus musculus; experiment: Anticonvulsant activity in ip dosed mouse after 4 hrs by maximal electroshock test; type: functional; in short: as §2
[14] = test system: Mus musculus; experiment: Anticonvulsant activity in ip dosed mouse after 2 hrs by maximal electroshock test; type: functional; in short: as §2
[15] = test system: Rattus norvegicus; experiment: Anticonvulsant activity in po dosed rat after 2 hrs by maximal electroshock test; type: functional
In short: (§3)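 Phase II quantification in rats after oral dosing: median effective dose in MES and scPTZ seizure tests determined at the previously estimated time of peak effect, 2 h.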

[16] = test system: Mus musculus; experiment: Anticonvulsant activity in mouse at 100 mg/kg, ip; type: functional, organism-based; set-up: dose 100 mg/kg; in short: as §2
[17] = test system: Rattus norvegicus; experiment: Anticonvulsant activity in po dosed rat after 2 hrs by subcutaneous pentylenetetrazole test; type: functional; in short: as §3
[18] = test system: Mus musculus; experiment: Toxicity in mouse at 30 mg/kg, ip; type: organism-based; set-up: dose 30 mg/kg, route intraperitoneal; conditions: in vivo; in short: as §2
[19] = test system: Mus musculus; experiment: Anticonvulsant activity in ip dosed mouse after 4 hrs by subcutaneous pentylenetetrazole test; type: functional; in short: as §2

SMILES | logKw [3] | Activity [12] | Activity [6] | Minimum neurotoxic dose [10] [mg/kg] | Activity [13] [mg/kg] | other results
O=C1CC2(CCCC2)C(=O)N1Nc1ccccc1Cl | 2.095 | – | Active | – | – | Activity [1]: Non-toxic; Activity [2]: Non-toxic; Activity [4]: Non-toxic; Activity [5]: 300 mg/kg; Activity [7]: Non-toxic; Activity [8]: 300 mg/kg; Activity [9]: Non-toxic
O=C1CC2(CCCC2)C(=O)N1Nc1ccc(Br)cc1 | 2.115 | inactive | Active | 100 | 300 | Activity [8]: 300 mg/kg; Activity [14]: 100 mg/kg
O=C1CC2(CCCCC2)C(=O)N1Nc1ccc(Br)cc1 | 2.337 | inactive | – | 30 | 100 | Activity [16]: Active; Activity [18]: Toxic
O=C1CC2(CCCCC2)C(=O)N1Nc1ccccc1Cl | 2.322 | – | inactive | – | – | –
O=C1CC(C2CCCCC2)C(=O)N1Nc1ccc(Cl)cc1Cl (stereo unspecified) | 2.896 | – | inactive | – | – | –
O=C1CC(C2CCCCC2)C(=O)N1Nc1ccccc1Cl (stereo unspecified) | 2.536 | – | inactive | – | – | –

The next lines start with results.

logKw [3] | Activity [12] | SMILES | Activity [6] | Minimum neurotoxic dose [10] [mg/kg] | Activity [13] [mg/kg] | other results
2.977 | – | CC1CCC2(CC1)CC(=O)N(Nc1ccc(Cl)cc1Cl)C2=O (stereo unspecified) | inactive | 100 | – | Activity [11]: 100 mg/kg
2.419 | inactive | O=C1CC2(CCCC2)C(=O)N1Nc1ccc(Cl)cc1Cl | – | 300 | 300 | Activity [1]: Non-toxic; Activity [2]: Non-toxic; ED50 [15]: > 180 mg/kg; TD50 [15]: > 250 mg/kg; Activity [16]: Active; Activity [4]: Non-toxic; Activity [5]: 100 mg/kg; Activity [7]: Non-toxic; ED50 [17]: > 125 mg/kg; TD50 [17]: > 250 mg/kg; Activity [9]: Non-toxic
2.847 | – | CC1CCCCC12CC(=O)N(Nc1ccc(Cl)cc1Cl)C2=O (stereo unspecified) | Active | – | 300 | Activity [8]: 300 mg/kg
2.561 | – | CC1CCCCC12CC(=O)N(Nc1ccc(Br)cc1)C2=O (stereo unspecified) | Active | – | 300 | Activity [14]: 100 mg/kg; Activity [11]: 300 mg/kg
2.976 | – | CC1CCCC2(CC(=O)N(Nc3ccc(Cl)cc3Cl)C2=O)C1 (stereo unspecified) | inactive | – | – | –
2.515 | – | CC1CCCCC12CC(=O)N(Nc1ccccc1Cl)C2=O (stereo unspecified) | inactive | 100 | – | –
2.634 | inactive | O=C1CC2(CCCCC2)C(=O)N1Nc1ccc(Cl)cc1Cl | – | – | 100 | Activity [1]: Non-toxic; Activity [2]: Non-toxic; Activity [16]: Active; Activity [4]: Non-toxic; Activity [19]: 300 mg/kg; Activity [7]: Non-toxic; Activity [9]: Non-toxic
